≈ marks a conversion by molar mass, not a printed value.
Key:
Type in all cases: functional
Staphylococcus aureus [1] = assay: Antibacterial activity against Staphylococcus aureus ATCC 25923 after 18 hrs by […] in presence of human plasma; conditions: ATCC 25923, Plasma
How it was run: (§1)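 To gauge plasma protein binding and/or plasma instability, MIC was determined in Mueller-Hinton broth containing 50% human plasma. Linezolid served as a reference agent. Ratio compares this MIC with the MIC obtained without plasma.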

Moraxella catarrhalis [2] = assay: Antibacterial activity against Moraxella catarrhalis clinical isolate 2824 after 18 hrs by NCCLS agar dilution method; conditions: clinical isolate 2824, 18 h
How it was run: (§2)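 NCCLS agar dilution on Mueller-Hinton agar with 5% sheep blood added to support growth. Drug dilutions 0.12–64 µg/ml. Test agents in 80% DMSO in water, linezolid in 40% water in ethanol. Final inoculum 10^7 CFU/ml, 18 h at 35 °C. MIC read as the lowest concentration with no visible growth.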

Staphylococcus [3] = assay: Antibacterial activity against methicillin-resistant coagulase-negative Staphylococcus after 18 hrs by NCCLS agar dilution method
How it was run: (§3)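 Clinical isolates were tested by agar dilution on Mueller-Hinton agar with drug dilutions from 0.12 to 64 µg/ml. Test compounds were dissolved in 80% DMSO in water. Final inoculum was 10^7 CFU/ml, incubated at 35 °C for 18 h. MIC was the lowest concentration inhibiting visible growth.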

Moraxella catarrhalis [4] = assay: Antibacterial activity against Moraxella catarrhalis clinical isolate 1 after 18 hrs by NCCLS agar dilution method; conditions: clinical isolate 1, 18 h; how it was run: as §2
Staphylococcus aureus [5] = assay: Antibacterial activity against Staphylococcus aureus ATCC 25923 after 18 hrs by NCCLS agar dilution method; conditions: ATCC 25923, 18 h
How it was run: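 Plain Mueller-Hinton agar, agar dilution per NCCLS, concentrations 0.12–64 µg/ml. Test agents in 80% DMSO in water, linezolid in 40% water in ethanol, vancomycin in water. Final inoculum 10^7 CFU/ml, 35 °C for 18 h. MIC = lowest concentration inhibiting visible growth.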

Escherichia coli = assay: Antibacterial activity against Escherichia coli ATCC 25922 after 18 hrs by NCCLS agar dilution method; conditions: ATCC 25922, 18 h
How it was run: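 Agar dilution per NCCLS on Mueller-Hinton agar, drug dilutions 0.12–64 µg/ml. Linezolid dissolved in 40% water in ethanol, vancomycin in water, test agents in 80% DMSO in water. Inoculum 10^7 CFU/ml (final), incubated 35 °C for 18 h. MIC is the lowest concentration preventing visible growth.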

Staphylococcus [6] = assay: Antibacterial activity against methicillin-susceptible coagulase-negative Staphylococcus after 18 hrs by NCCLS agar dilution method; how it was run: as §3
Moraxella catarrhalis [7] = assay: Antibacterial activity against Moraxella catarrhalis clinical isolate 36 after 18 hrs by NCCLS agar dilution method; conditions: clinical isolate 36, 18 h; how it was run: as §2
Moraxella catarrhalis [8] = assay: Antibacterial activity against Moraxella catarrhalis clinical isolate 112 after 18 hrs by NCCLS agar dilution method; conditions: clinical isolate 112, 18 h; how it was run: as §2
Moraxella catarrhalis [9] = assay: Antibacterial activity against Moraxella catarrhalis ATCC 8176 after 18 hrs by NCCLS agar dilution method; conditions: ATCC 8176, 18 h; how it was run: as §2
Streptococcus pneumoniae = assay: Antibacterial activity against penicillin-resistant Streptococcus pneumoniae after 18 hrs by NCCLS agar dilution method
How it was run: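 Agar dilution was run on Mueller-Hinton agar supplemented with 5% sheep blood, with drug dilutions from 0.12 to 64 µg/ml. Test compounds were dissolved in 80% DMSO in water. Final inoculum was 10^7 CFU/ml, incubated at 35 °C for 18 h. MIC was the lowest concentration preventing visible growth.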

Moraxella catarrhalis [10] = assay: Antibacterial activity against Moraxella catarrhalis clinical isolate 255 after 18 hrs by NCCLS agar dilution method; conditions: clinical isolate 255, 18 h; how it was run: as §2
Staphylococcus aureus [11] = assay: Antibacterial activity against methicillin-resistant Staphylococcus aureus after 18 hrs by NCCLS agar dilution method; how it was run: as §3
Moraxella catarrhalis [12] = assay: Antibacterial activity against Moraxella catarrhalis clinical isolate 3447 after 18 hrs by NCCLS agar dilution method; conditions: clinical isolate 3447, 18 h; how it was run: as §2
Enterococcus [13] = assay: Antibacterial activity against vancomycin-susceptible Enterococcus after 18 hrs by NCCLS agar dilution method; how it was run: as §3
Enterococcus [14] = assay: Antibacterial activity against vancomycin-resistant Enterococcus after 18 hrs by NCCLS agar dilution method; how it was run: as §3
Moraxella catarrhalis [15] = assay: Antibacterial activity against Moraxella catarrhalis clinical isolate 138 after 18 hrs by NCCLS agar dilution method; conditions: clinical isolate 138, 18 h; how it was run: as §2
Haemophilus influenzae = assay: Antibacterial activity against Haemophilus influenzae ATCC 49247 after 18 hrs by NCCLS agar dilution method; conditions: ATCC 49247, 18 h; how it was run: as §2
Staphylococcus aureus [16] = assay: Antibacterial activity against methicillin-susceptible Staphylococcus aureus after 18 hrs by NCCLS agar dilution method; how it was run: as §3
Moraxella catarrhalis [17] = assay: Antibacterial activity against Moraxella catarrhalis clinical isolate 125 after 18 hrs by NCCLS agar dilution method; conditions: clinical isolate 125, 18 h; how it was run: as §2
Moraxella catarrhalis [18] = assay: Ratio of linezolid MIC to compound MIC for Moraxella catarrhalis ATCC 8176
Staphylococcus aureus [19] = assay: Ratio of MIC for Staphylococcus aureus ATCC 25923 to MIC for Staphylococcus aureus ATCC 25923 in presence of human plasma; how it was run: as §1

Row | SMILES | MIC (Staphylococcus aureus [1]) [µg/mL] | MIC (Moraxella catarrhalis [2]) [µg/mL] | MIC (Staphylococcus [3]) [µg/mL] | MIC (Moraxella catarrhalis [4]) [µg/mL] | MIC (Staphylococcus aureus [5]) [µg/mL] | MIC (Escherichia coli) [µg/mL] | MIC (Staphylococcus [6]) [µg/mL] | MIC (Moraxella catarrhalis [7]) [µg/mL] | MIC (Moraxella catarrhalis [8]) [µg/mL] | MIC (Moraxella catarrhalis [9]) [µg/mL] | MIC (Streptococcus pneumoniae) [µg/mL] | MIC (Moraxella catarrhalis [10]) [µg/mL] | MIC (Staphylococcus aureus [11]) [µg/mL] | MIC (Moraxella catarrhalis [12]) [µg/mL] | MIC (Enterococcus [13]) [µg/mL] | MIC (Enterococcus [14]) [µg/mL] | MIC (Moraxella catarrhalis [15]) [µg/mL] | MIC (Haemophilus influenzae) [µg/mL] | MIC (Staphylococcus aureus [16]) [µg/mL] | MIC (Moraxella catarrhalis [17]) [µg/mL] | also measured
1 | Cc1cn(C[C@H]2CN(c3ccc(N4CCN(C(=O)CNC(=O)c5ccccc5)CC4)c(F)c3)C(=O)O2)nn1 | 16 | 4 (≈ 7.67 µM) | 0.5 (≈ 0.959 µM) | 4 (≈ 7.67 µM) | 1 (≈ 1.92 µM) | > 64 | 0.5 (≈ 0.959 µM) | 4 (≈ 7.67 µM) | 4 (≈ 7.67 µM) | 8 (≈ 15.3 µM) | 2 (≈ 3.83 µM) | 4 (≈ 7.67 µM) | 0.5 (≈ 0.959 µM) | 4 (≈ 7.67 µM) | 0.5 (≈ 0.959 µM) | 0.5 (≈ 0.959 µM) | 4 (≈ 7.67 µM) | 32 (≈ 61.4 µM) | 0.5 (≈ 0.959 µM) | 4 (≈ 7.67 µM) | 
2 | O=C(NCC(=O)N1CCN(c2ccc(N3C[C@H](Cn4ccnn4)OC3=O)cc2F)CC1)c1cc([N+](=O)[O-])cc([N+](=O)[O-])c1 | 16 | 0.25 (≈ 0.418 µM) | 0.5 (≈ 0.837 µM) | 0.25 (≈ 0.418 µM) | 1 (≈ 1.67 µM) | > 64 | 0.5 (≈ 0.837 µM) | 0.25 (≈ 0.418 µM) | 0.25 (≈ 0.418 µM) | 0.5 (≈ 0.837 µM) | 0.25 (≈ 0.418 µM) | 0.25 (≈ 0.418 µM) | 0.5 (≈ 0.837 µM) | 0.25 (≈ 0.418 µM) | 0.5 (≈ 0.837 µM) | 1 (≈ 1.67 µM) | 0.25 (≈ 0.418 µM) | 16 (≈ 26.8 µM) | 0.5 (≈ 0.837 µM) | 0.25 (≈ 0.418 µM) | Ratio (Moraxella catarrhalis [18]): 16; Ratio (Staphylococcus aureus [19]): 16
3 | Cc1cn(C[C@H]2CN(c3ccc(N4CCN(C(=O)CNC(=O)c5cc([N+](=O)[O-])cc([N+](=O)[O-])c5)CC4)c(F)c3)C(=O)O2)nn1 | 8 | 1 (≈ 1.64 µM) | 1 (≈ 1.64 µM) | 1 (≈ 1.64 µM) | 2 (≈ 3.27 µM) | > 64 | 1 (≈ 1.64 µM) | 1 (≈ 1.64 µM) | 0.5 (≈ 0.818 µM) | 1 (≈ 1.64 µM) | 0.25 (≈ 0.409 µM) | 0.5 (≈ 0.818 µM) | 1 (≈ 1.64 µM) | 0.5 (≈ 0.818 µM) | 1 (≈ 1.64 µM) | 2 (≈ 3.27 µM) | 1 (≈ 1.64 µM) | > 16 | 1 (≈ 1.64 µM) | 0.5 (≈ 0.818 µM) | Ratio (Moraxella catarrhalis [18]): 8; Ratio (Staphylococcus aureus [19]): 4
4 | O=C(NCC(=O)N1CCN(c2ccc(N3C[C@H](Cn4ccnn4)OC3=O)cc2F)CC1)c1cccnc1 | 8 | 8 (≈ 15.7 µM) | 1 (≈ 1.97 µM) | 8 (≈ 15.7 µM) | 2 (≈ 3.93 µM) | > 64 | 1 (≈ 1.97 µM) | 8 (≈ 15.7 µM) | 8 (≈ 15.7 µM) | 8 (≈ 15.7 µM) | 0.25 (≈ 0.492 µM) | 8 (≈ 15.7 µM) | 1 (≈ 1.97 µM) | 8 (≈ 15.7 µM) | 2 (≈ 3.93 µM) | 2 (≈ 3.93 µM) | 8 (≈ 15.7 µM) | 8 (≈ 15.7 µM) | 1 (≈ 1.97 µM) | 8 (≈ 15.7 µM) | 

Source: ChEMBL document CHEMBL2412955, “Synthesis and antibacterial activities of N-substituted-glycinyl 1H-1,2,3-triazolyl oxazolidinones” (2013)
